Source: paper PMC7217742 (Addiction biology, 2019)

What was measured:
DAT [1] = conditions: range given for DAT and NET together; cited from earlier work
NET [2] = conditions: range given for DAT and NET together; cited from earlier work
[3] = tested on: mice trained to discriminate cocaine from saline; conditions: cited from earlier work
rats = conditions: progressive ratio schedule, rats trained with racemic MDPV; cited from earlier work
DAT [4] = molecular target: DAT (Rattus norvegicus, UniProt P23977); experiment: Inhibition of [3H]dopamine uptake in rat brain synaptosomes; format: biochemical
DAT (Rattus norvegicus, UniProt P23977), sequence (P23977 whole entry): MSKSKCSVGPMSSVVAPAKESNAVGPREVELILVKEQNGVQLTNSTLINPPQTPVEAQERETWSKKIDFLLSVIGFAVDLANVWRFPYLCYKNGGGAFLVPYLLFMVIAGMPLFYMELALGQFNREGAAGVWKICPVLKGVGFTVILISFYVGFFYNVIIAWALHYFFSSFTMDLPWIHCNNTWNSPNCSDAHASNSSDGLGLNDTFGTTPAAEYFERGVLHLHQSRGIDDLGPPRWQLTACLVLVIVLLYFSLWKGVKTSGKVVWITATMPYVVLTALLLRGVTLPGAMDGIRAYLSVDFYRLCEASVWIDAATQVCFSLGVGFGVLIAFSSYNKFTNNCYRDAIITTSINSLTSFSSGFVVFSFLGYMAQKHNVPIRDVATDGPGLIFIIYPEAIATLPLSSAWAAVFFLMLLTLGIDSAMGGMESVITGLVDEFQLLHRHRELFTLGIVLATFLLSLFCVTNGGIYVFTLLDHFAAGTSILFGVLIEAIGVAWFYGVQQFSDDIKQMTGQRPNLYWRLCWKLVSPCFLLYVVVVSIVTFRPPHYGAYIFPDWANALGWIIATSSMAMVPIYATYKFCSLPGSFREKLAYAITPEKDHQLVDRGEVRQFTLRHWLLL

NET [5] = molecular target: NET (Rattus norvegicus, UniProt Q63380); experiment: Inhibition of [3H]norepinephrine uptake in rat brain synaptosomes; format: biochemical
NET (Rattus norvegicus, UniProt Q63380), sequence (Q63380 1-617): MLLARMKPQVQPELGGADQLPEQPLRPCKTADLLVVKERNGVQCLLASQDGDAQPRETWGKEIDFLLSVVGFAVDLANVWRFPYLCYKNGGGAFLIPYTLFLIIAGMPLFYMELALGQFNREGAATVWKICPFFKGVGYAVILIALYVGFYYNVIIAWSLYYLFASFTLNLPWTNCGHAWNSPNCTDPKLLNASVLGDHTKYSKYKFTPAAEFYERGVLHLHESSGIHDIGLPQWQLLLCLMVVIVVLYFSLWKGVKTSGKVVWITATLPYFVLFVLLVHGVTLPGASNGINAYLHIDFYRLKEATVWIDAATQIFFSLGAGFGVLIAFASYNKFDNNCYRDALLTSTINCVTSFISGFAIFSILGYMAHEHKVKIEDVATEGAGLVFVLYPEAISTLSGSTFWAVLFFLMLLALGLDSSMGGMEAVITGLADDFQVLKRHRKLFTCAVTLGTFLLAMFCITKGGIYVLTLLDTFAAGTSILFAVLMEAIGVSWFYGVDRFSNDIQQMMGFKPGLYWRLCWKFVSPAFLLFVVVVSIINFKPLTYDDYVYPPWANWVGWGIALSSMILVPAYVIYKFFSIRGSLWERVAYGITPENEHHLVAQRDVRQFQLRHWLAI

[6] = tested on: extracellular dopamine in the nucleus accumbens; experiment: In vivo microdialysis, dopamine; parameters: species or system rat; conditions: for dose producing a significant increase in extracellular dopamine: i.v., nucleus accumbens microdialysis, vs saline
Summary of the method: (§1)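 Male Sprague-Dawley rats (300–400 g) were anesthetized with ketamine/xylazine (75/5 mg/kg i.p.) and fitted with a jugular catheter and a guide cannula aimed at the nucleus accumbens. After three stable baseline samples, they received two i.v. doses 60 min apart, the second threefold higher (0.1 then 0.3, or 1.0 then 3.0 mg/kg); controls received saline (1 ml/kg). Dialysate was collected every 20 min for 120 min. Probe placement was verified histologically. Data were expressed as % baseline and analysed by two-way ANOVA with Bonferroni tests.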

male Sprague-Dawley rats [7] = experiment: Locomotor activity; format: in vivo, rat; conditions: i.v., lowest dose with increase, during microdialysis
Summary of the method: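 Ambulation and stereotypy were counted by photobeam breaks in the same rats during nucleus accumbens microdialysis. The rats received two sequential i.v. injections 60 min apart, the second threefold higher (0.1/0.3 or 1.0/3.0 mg/kg), or saline (1 ml/kg), and were monitored through the 120-min post-injection period.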

male Sprague-Dawley rats [8] = experiment: Intravenous self-administration; format: in vivo, rat; conditions: for acquisition of self-administration (rats showing clear evidence): FR1, 10 days, 2-h sessions; for i.v. dose supporting peak responding: dose-effect testing after training on the same enantiomer, discussion; for dose of peak (highest) responding in dose-effect testing: i.v., after acquisition, results section; for active nose-poke responding over 10 days of extinction: saline substituted for drug
Summary of the method: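 Rats on a reverse light cycle were catheterized in the jugular vein under ketamine/xylazine (80/9.6 mg/kg i.p.) and recovered for at least 7 days. Active nose-pokes (side counterbalanced) were reinforced on FR1 with an i.v. infusion, each followed by a 20-s timeout, in 2-h sessions. Acquisition ran at least 10 days at 0.03 or 0.3 mg/kg/inj. Three further doses were then given in non-systematic order, 3 days each, averaging days 2–3. Saline substitution for 10 days followed. Analysis used a linear mixed-effects model.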

male Sprague-Dawley rats [9] = experiment: Telemetric assessment of blood pressure; format: in vivo, rat; conditions: s.c.; for ED50 blood pressure: mean over 3-h session, halfway point 109.5 mm Hg, 95% CI given in text
male Sprague-Dawley rats [10] = experiment: Telemetric assessment of body temperature; format: in vivo, rat; conditions: s.c., telemetry, data not shown
Summary of the method: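 In telemetry-implanted rats adapted to the chambers and to s.c. injection, body temperature was sampled for 10 s each minute for 3 h and averaged across the session. Doses were 0.3–3.0 mg/kg or 3.0–30 mg/kg s.c., in non-systematic order, at most twice weekly. One-way ANOVA with Dunnett's test compared each dose with control.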

[11] = tested on: extracellular 5-HT in the nucleus accumbens; experiment: In vivo microdialysis, 5-HT; parameters: species or system rat; conditions: i.v.
Summary of the method: as §1

[12] = uptake inhibition, rat brain synaptosomes

| SMILES | dose producing a significant increase in extracellular dopamine [6] [mg/kg] | dose increasing overall activity and stereotypy (male Sprague-Dawley rats [7]) [mg/kg] | acquisition of self-administration (rats showing clear evidence) (male Sprague-Dawley rats [8]; 0.03 mg/kg/injection i.v.) | i.v. dose supporting peak responding (male Sprague-Dawley rats [8]) [mg/kg/inj] | dose of peak (highest) responding in dose-effect testing (male Sprague-Dawley rats [8]) [mg/kg/injection] | active nose-poke responding over 10 days of extinction (male Sprague-Dawley rats [8]) | ED50 blood pressure (male Sprague-Dawley rats [9]) [mg/kg] | dose with significant increase in body temperature (male Sprague-Dawley rats [10]) [mg/kg] | also measured |
| --- | --- | --- | --- | --- | --- | --- | --- | --- | --- |
| CCC[C@@H](C(=O)c1ccc2c(c1)OCO2)N1CCCC1 [S-MDPV] | – | – | – | – | – | – | – | – | times more potent than R-MDPV in blocking uptake at DAT (DAT [1]): 50–100 times; times more potent than R-MDPV in blocking uptake at NET (NET [2]): 50–100 times; times more potent than the R-isomer in substituting for cocaine [3]: about 100 times; times more potent than the R-isomer in self-administration (rats): about 50 times |
| CCC[C@@H](C(=O)c1ccccc1)N1CCCC1 [S-α-PVP] | 0.1 | 0.1 | All 10 | ≤ 0.003 | 0.003 | decreased over the 10 days of extinction | 0.29 | 0.3 | times more potent than cocaine in blocking uptake at DAT (DAT [4]; discussion): about 30 times; times more potent than the racemate at DAT (DAT [4]; [12]): about 2 times; times more potent than the racemate at NET (NET [5]): about 2 times; times more potent than racemic on blood pressure (ED50) (male Sprague-Dawley rats [9]): approximately 2 times |
| CCCC(C(=O)c1ccccc1)N1CCCC1 (stereo not drawn) [R,S-α-PVP, α-pyrrolidinovalerophenone] | – | 0.3 | – | – | – | – | – | – | change in extracellular levels of 5-HT [11]: no changes |
| CCC[C@H](C(=O)c1ccccc1)N1CCCC1 [R-α-PVP] | 3 | 3 | did not show evidence of acquisition | 0.3 | 0.3 | did not decrease significantly over days of extinction | 5.85 | 10 | times less potent than S-α-PVP at DAT (DAT [4]; [12]): 40 times; times less potent than S-α-PVP at NET (NET [5]): 20 times; size of dopamine increase relative to 0.3 mg/kg S-α-PVP ([6]; 3 mg/kg i.v., nucleus accumbens): less than half; acquisition of self-administration (rats showing clear evidence) (male Sprague-Dawley rats [8]; 0.3 mg/kg/injection i.v.): Six of the 8; times less potent than S-α-PVP (self-administration dose-effect determinations) (male Sprague-Dawley rats [8]; abstract): at least 30 times; fold less potent than racemic α-PVP (self-administration dose-effect function) (male Sprague-Dawley rats [8]; rightward shift of inverted U-shaped function): around 30 fold; fold difference in potency between enantiomers from calculated ED50 values (male Sprague-Dawley rats [9]; blood pressure and heart rate, R- vs S-α-PVP): 20 – 40 fold; times less potent than racemic α-PVP on blood pressure (male Sprague-Dawley rats [9]; from significant doses): approximately 10 times |
